Laboratory results as given in ChEMBL document CHEMBL1124461, “Aromatic dienoyl tetramic acids. Novel antibacterial agents with activity against anaerobes and staphylococci” (J Med Chem, 1989).
Converted amounts (≈) assume the structure as drawn.

Key:
[1] = tested on: Bacteroides thetaiotaomicron; experiment: Minimum inhibitory concentration against Bacteroides thetaiotaomicron ATCC 29741; format: functional
Procedure, shortened: (§1)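 Anaerobic MICs by 2-fold dilution in Wilkens-Chalgren broth, reported in micrograms/milliliter.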

Clostridioides difficile [2] = experiment: Minimum inhibitory concentration against Clostridium difficile ATCC 9689; format: functional; procedure, shortened: as §1
Clostridium perfringens [3] = experiment: Minimum inhibitory concentration against Clostridium perfringens ATCC 13124; format: functional
Procedure, shortened: (§2)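 Anaerobic MIC by 2-fold dilution in Wilkens-Chalgren broth; values in µg/mL.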

[4] = molecular target: DNA-directed RNA polymerase subunit beta (Escherichia coli K-12) (UniProt P0A8V2); experiment: Percent inhibition at a concentration of 100 ug/mL of RNA polymerase isolated from Escherichia coli K12 (Sigma)
Chain of DNA-directed RNA polymerase subunit beta (Escherichia coli K-12) (P0A8V2 whole entry, looked up): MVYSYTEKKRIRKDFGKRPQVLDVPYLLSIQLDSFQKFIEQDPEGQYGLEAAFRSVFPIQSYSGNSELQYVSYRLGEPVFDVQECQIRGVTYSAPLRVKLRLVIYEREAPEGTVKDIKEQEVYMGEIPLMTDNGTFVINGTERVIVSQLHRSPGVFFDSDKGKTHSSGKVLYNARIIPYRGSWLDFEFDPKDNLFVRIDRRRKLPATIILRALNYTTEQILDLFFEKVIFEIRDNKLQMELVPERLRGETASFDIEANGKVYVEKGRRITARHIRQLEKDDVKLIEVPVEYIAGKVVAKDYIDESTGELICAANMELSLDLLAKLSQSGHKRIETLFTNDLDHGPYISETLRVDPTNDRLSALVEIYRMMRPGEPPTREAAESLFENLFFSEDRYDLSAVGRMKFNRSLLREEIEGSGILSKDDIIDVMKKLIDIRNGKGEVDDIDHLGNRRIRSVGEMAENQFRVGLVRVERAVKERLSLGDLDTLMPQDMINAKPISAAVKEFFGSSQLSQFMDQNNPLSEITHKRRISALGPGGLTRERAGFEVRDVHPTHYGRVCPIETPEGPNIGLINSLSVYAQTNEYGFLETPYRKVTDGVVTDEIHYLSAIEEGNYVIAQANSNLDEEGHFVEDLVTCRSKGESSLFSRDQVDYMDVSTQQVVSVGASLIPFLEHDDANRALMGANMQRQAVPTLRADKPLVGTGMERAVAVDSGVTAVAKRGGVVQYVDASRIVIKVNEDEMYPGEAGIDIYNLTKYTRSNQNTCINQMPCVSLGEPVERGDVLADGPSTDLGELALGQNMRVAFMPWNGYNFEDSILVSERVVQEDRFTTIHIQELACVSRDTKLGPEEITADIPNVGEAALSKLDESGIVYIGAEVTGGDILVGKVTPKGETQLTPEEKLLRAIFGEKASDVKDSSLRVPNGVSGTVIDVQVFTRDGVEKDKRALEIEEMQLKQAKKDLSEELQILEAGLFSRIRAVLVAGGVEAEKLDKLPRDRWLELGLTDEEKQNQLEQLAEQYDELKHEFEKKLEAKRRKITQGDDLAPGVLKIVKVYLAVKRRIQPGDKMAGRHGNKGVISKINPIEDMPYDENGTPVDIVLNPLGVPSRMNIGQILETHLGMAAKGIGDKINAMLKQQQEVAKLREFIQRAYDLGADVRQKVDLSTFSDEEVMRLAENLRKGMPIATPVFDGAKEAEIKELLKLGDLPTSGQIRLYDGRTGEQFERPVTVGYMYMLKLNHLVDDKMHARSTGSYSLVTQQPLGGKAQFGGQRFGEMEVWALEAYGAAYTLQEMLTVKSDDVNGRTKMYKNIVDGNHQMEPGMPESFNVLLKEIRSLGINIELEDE

Bacteroides fragilis [5] = experiment: Minimum inhibitory concentration against Bacteroides fragilis ATCC 25285; format: functional; procedure, shortened: as §1
Micrococcus luteus = experiment: Minimum inhibitory concentration (MIC) against the cell line Micrococcus luteus ATCC 4698; format: functional
Procedure, shortened: (§3)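 Aerobic MICs by 2-fold dilution on brain–heart infusion agar, reported in micrograms/milliliter.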

Streptococcus pyogenes = experiment: Minimum inhibitory concentration (MIC) against the cell line Streptococcus pyogenes EES61; format: functional; procedure, shortened: as §3
Escherichia coli [6] = experiment: Minimum inhibitory concentration (MIC) against the cell line Escherichia coli H560; format: functional; procedure, shortened: as §3
Staphylococcus aureus [7] = experiment: Minimum inhibitory concentration (MIC) against the cell line Staphylococcus aureus 45; format: functional; procedure, shortened: as §3
Staphylococcus aureus [8] = experiment: Minimum inhibitory concentration (MIC) against the cell line Staphylococcus aureus CMX 686B; format: functional; procedure, shortened: as §3
Escherichia coli [9] = experiment: Minimum inhibitory concentration (MIC) against the cell line Escherichia coli juhl; format: functional; procedure, shortened: as §3
Streptococcus equinus = experiment: Minimum inhibitory concentration (MIC) against the cell line Streptococcus bovis A5169; format: functional; procedure, shortened: as §3
[10] = tested on: Staphylococcus epidermidis; experiment: Minimum inhibitory concentration (MIC) against the strain Staphylococcus epidermidis 3519
Staphylococcus aureus [11] = experiment: Minimum inhibitory concentration (MIC) against the cell line Staphylococcus aureus ATCC 6538P; format: functional; procedure, shortened: as §3
Pseudomonas aeruginosa = experiment: Minimum inhibitory concentration (MIC) against the cell line Pseudomonas aeruginosa A5007; format: functional; procedure, shortened: as §3
Staphylococcus aureus [12] = experiment: Minimum inhibitory concentration (MIC) against the cell line Staphylococcus aureus A5177; format: functional; procedure, shortened: as §3
Staphylococcus aureus [13] = experiment: Compound is evaluated for cross resistance with DNA gyrase subunit A or B against Staphylococcus aureus 730A; format: functional
Procedure, shortened: (§4)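 Aerobic MIC by 2-fold dilution on brain–heart infusion agar; values in µg/mL.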

Staphylococcus aureus [14] = experiment: Compound is evaluated for cross resistance with DNA gyrase subunit A or B against Staphylococcus aureus 45; format: functional; procedure, shortened: as §4
Staphylococcus aureus [15] = experiment: Compound is evaluated for cross resistance with DNA gyrase subunit A or B against Staphylococcus aureus 45CR-1 (coumermycin resistant); format: functional; procedure, shortened: as §4
Bacteroides fragilis [16] = experiment: Compound is evaluated for cross resistance with DNA gyrase subunit A or B against Bacteroides fragilis ATCC 25285; format: functional
Staphylococcus aureus [17] = experiment: Compound is evaluated for cross resistance with DNA gyrase subunit A or B against Staphylococcus aureus 337-113 (norfloxacin-resistant); format: functional; procedure, shortened: as §4
Bacteroides fragilis [18] = experiment: Compound is evaluated for cross resistance with DNA gyrase subunit A or B against Bacteroides fragilis TirR (tirandamycin resistant); format: functional
Clostridium perfringens [19] = experiment: Minimum inhibitory concentration against Clostridium perfringens ATCC 13124; 0.05-0.1; format: functional; procedure, shortened: as §2
[20] = tested on: Bacteroides thetaiotaomicron; experiment: Minimum inhibitory concentration against Bacteroides thetaiotaomicron ATCC 29741; 0.2-0.8; format: functional; procedure, shortened: as §1
Bacteroides fragilis [21] = experiment: Minimum inhibitory concentration against Bacteroides fragilis ATCC 25285; 0.1-0.8; format: functional; procedure, shortened: as §1
Clostridioides difficile [22] = experiment: Minimum inhibitory concentration against Clostridium difficile ATCC 9689; 1.6-3.1; format: functional; procedure, shortened: as §1

SMILES	MIC [1] [µg/mL]	MIC (Clostridioides difficile [2]) [µg/mL]	MIC (Clostridium perfringens [3]) [µg/mL]	MIC (Bacteroides fragilis [5]) [µg/mL]	further results
O=C(/C=C/C(Cl)=C/c1ccccc1)C1=C(O)CNC1=O	8 (≈ 27.6 µM)	4 (≈ 13.8 µM)	4 (≈ 13.8 µM)	8 (≈ 27.6 µM)	inhibition [4]: 3.2%
CC(/C=C/C(O)=C1\C(=O)CNC1=O)=C\c1cccc2ccccc12	1 (≈ 3.13 µM)	1 (≈ 3.13 µM)	1 (≈ 3.13 µM)	1 (≈ 3.13 µM)	MIC (Micrococcus luteus): 12.5 µg/mL (≈ 39.1 µM); MIC (Streptococcus pyogenes): 12.5 µg/mL (≈ 39.1 µM); MIC (Escherichia coli [6]): > 100 µg/mL; MIC (Staphylococcus aureus [7]): 3.1 µg/mL (≈ 9.71 µM); MIC (Staphylococcus aureus [8]): 3.1 µg/mL (≈ 9.71 µM); MIC (Escherichia coli [9]): 100 µg/mL (≈ 313 µM); MIC (Streptococcus equinus): 6.2 µg/mL (≈ 19.4 µM); MIC [10]: 6.2 µg/mL (≈ 19.4 µM); MIC (Staphylococcus aureus [11]): 3.1 µg/mL (≈ 9.71 µM); MIC (Pseudomonas aeruginosa): 100 µg/mL (≈ 313 µM); MIC (Staphylococcus aureus [12]): 3.1 µg/mL (≈ 9.71 µM)
CC(/C=C/C(=O)C1=C(O)CN(C)C1=O)=C\c1ccccc1	8 (≈ 28.2 µM)	4 (≈ 14.1 µM)	8 (≈ 28.2 µM)	4 (≈ 14.1 µM)	
CC(/C=C/C(=O)C1=C(O)C(C)N(C)C1=O)=C\c1ccc2ccccc2c1 (centres undefined)	62 (≈ 178 µM)	62 (≈ 178 µM)	31 (≈ 89.2 µM)	62 (≈ 178 µM)	
CC(/C=C/C(=O)C1=C(O)CN(C)C1=O)=C\CC1CCCCC1	31 (≈ 102 µM)	2 (≈ 6.59 µM)	2 (≈ 6.59 µM)	8 (≈ 26.4 µM)	
CN1CC(O)=C(C(=O)/C=C/C=C/c2ccccc2[N+](=O)[O-])C1=O	62 (≈ 197 µM)	62 (≈ 197 µM)	62 (≈ 197 µM)	62 (≈ 197 µM)	
CC(/C=C/C(=O)C1=C(O)CN(C)C1=O)=C\c1cnc2ccccc2c1	4 (≈ 12 µM)	2 (≈ 5.98 µM)	2 (≈ 5.98 µM)	2 (≈ 5.98 µM)	
CN1CC(O)=C(C(=O)/C=C/C(Cl)=C/c2ccccc2)C1=O	16 (≈ 52.7 µM)	8 (≈ 26.3 µM)	8 (≈ 26.3 µM)	16 (≈ 52.7 µM)	
CCCCCC(/C=C/C(O)=C1\C(=O)CN(C)C1=O)=C\c1ccccc1	125 (≈ 368 µM)	31 (≈ 91.3 µM)	16 (≈ 47.1 µM)	62 (≈ 183 µM)	inhibition [4]: 5.6%
CC(/C=C/C(O)=C1\C(=O)CN(C)C1=O)=C\C(C)C	62 (≈ 249 µM)	31 (≈ 124 µM)	31 (≈ 124 µM)	31 (≈ 124 µM)	
CC(/C=C/C(=O)C1=C(O)CN(C)C1=O)=C\c1ccc2ccccc2c1	31 (≈ 93 µM)	< 0.5	2 (≈ 6 µM)	< 0.5	MIC (Staphylococcus aureus [13]): 0.25 µg/mL (≈ 0.75 µM); MIC (Micrococcus luteus): 1.56 µg/mL (≈ 4.68 µM); MIC (Streptococcus pyogenes): 50 µg/mL (≈ 150 µM); MIC (Staphylococcus aureus [14]): 0.25 µg/mL (≈ 0.75 µM); MIC (Staphylococcus aureus [15]): 0.25 µg/mL (≈ 0.75 µM); MIC (Escherichia coli [6]): 200 µg/mL (≈ 600 µM); MIC (Staphylococcus aureus [7]): 1.56 µg/mL (≈ 4.68 µM); MIC (Staphylococcus aureus [8]): 1.56 µg/mL (≈ 4.68 µM); MIC (Escherichia coli [9]): 200 µg/mL (≈ 600 µM); MIC (Bacteroides fragilis [16]): 0.5 µg/mL (≈ 1.5 µM); MIC (Streptococcus equinus): 200 µg/mL (≈ 600 µM); MIC [10]: 1.56 µg/mL (≈ 4.68 µM); MIC (Staphylococcus aureus [11]): 1.56 µg/mL (≈ 4.68 µM); MIC (Pseudomonas aeruginosa): 100 µg/mL (≈ 300 µM); MIC (Staphylococcus aureus [17]): 0.25 µg/mL (≈ 0.75 µM); MIC (Staphylococcus aureus [12]): 1.56 µg/mL (≈ 4.68 µM); MIC (Bacteroides fragilis [18]): 0.5 µg/mL (≈ 1.5 µM); inhibition [4]: 12.3%
CC(/C=C/C(=O)C1=C(O)CN(C)C1=O)=C\C1CCCCC1	8 (≈ 27.6 µM)	4 (≈ 13.8 µM)	4 (≈ 13.8 µM)	8 (≈ 27.6 µM)	
CN1CC(O)=C(C(=O)/C=C/C=C/c2ccccc2)C1=O	62 (≈ 230 µM)	16 (≈ 59.4 µM)	125 (≈ 464 µM)	62 (≈ 230 µM)	
CC(/C=C/C(O)=C1\C(=O)CNC1=O)=C\[C@@H](C)C1OC2(C)OC(C(=O)[C@@H]3O[C@@]32C)C1C (some centres undefined)					MIC (Clostridium perfringens [19]): ≤ 0.05 µg/mL; MIC [20]: 0.2 µg/mL (≈ 0.479 µM); MIC (Bacteroides fragilis [21]): 0.1 µg/mL (≈ 0.24 µM); MIC (Clostridioides difficile [22]): 1.6 µg/mL (≈ 3.83 µM); inhibition [4]: 50%
CN1CC(O)=C(C(=O)/C=C/C(Br)=C/c2ccccc2)C1=O	16 (≈ 46 µM)	16 (≈ 46 µM)	8 (≈ 23 µM)	16 (≈ 46 µM)	
CO[C@@H]1[C@@H](OC(=O)c2ccc(C)[nH]2)[C@@H](O)[C@@H](Oc2ccc3c(O)c(NC(=O)c4c[nH]c(C(=O)Nc5c(O)c6ccc(O[C@H]7OC(C)(C)[C@H](OC)[C@@H](OC(=O)c8ccc(C)[nH]8)[C@H]7O)c(C)c6oc5=O)c4C)c(=O)oc3c2C)OC1(C)C [COUMERMYCIN]					MIC (Staphylococcus aureus [13]): 0.008 µg/mL (≈ 0.00721 µM); MIC (Staphylococcus aureus [14]): 0.008 µg/mL (≈ 0.00721 µM); MIC (Staphylococcus aureus [15]): 4 µg/mL (≈ 3.6 µM); MIC (Staphylococcus aureus [17]): 0.008 µg/mL (≈ 0.00721 µM)
CC(/C=C/C(O)=C1\C(=O)CN(C)C1=O)=C\C(C)c1ccccc1 (centres undefined)	16 (≈ 51.4 µM)	125 (≈ 401 µM)	125 (≈ 401 µM)	8 (≈ 25.7 µM)	
COc1ccc(/C=C(C)/C=C/C(O)=C2\C(=O)CN(C)C2=O)c2ccccc12	125 (≈ 344 µM)	4 (≈ 11 µM)	2 (≈ 5.5 µM)	62 (≈ 171 µM)	
CC(/C=C/C(=O)C1=C(O)CN(C)C1=O)=C\c1cccc2ccccc12	2 (≈ 6 µM)	< 0.5	< 0.5	< 0.5	MIC (Micrococcus luteus): 6.2 µg/mL (≈ 18.6 µM); MIC (Streptococcus pyogenes): 12.5 µg/mL (≈ 37.5 µM); MIC (Escherichia coli [6]): > 100 µg/mL; MIC (Staphylococcus aureus [7]): 3.1 µg/mL (≈ 9.3 µM); MIC (Staphylococcus aureus [8]): 3.1 µg/mL (≈ 9.3 µM); MIC (Escherichia coli [9]): > 100 µg/mL; MIC (Streptococcus equinus): 50 µg/mL (≈ 150 µM); MIC [10]: 3.1 µg/mL (≈ 9.3 µM); MIC (Staphylococcus aureus [11]): 3.1 µg/mL (≈ 9.3 µM); MIC (Pseudomonas aeruginosa): > 100 µg/mL; MIC (Staphylococcus aureus [12]): 3.1 µg/mL (≈ 9.3 µM)
